This passage reports EC50 results from PubChem BioAssay AID809 (SRMLSC, 2007).

pEC50: −log10 of the molar value. The source made the active and inactive calls.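 The calls were made as follows: active = EC50 for reversing nicotinamide-shortened yeast lifespan at or below a set limit; inactive = EC50 above that limit.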

This assay relates to S. cerevisiae DeaD BB579, nicotinamide rescue growth, OD615 48 h. The experiment in a line: BB579 yeast growth restoration under nicotinamide – S. cerevisiae, yeast lifespan extension project, dose response (AID 809). Summed up:
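System – S. cerevisiae DeaD strain BB579 · Buffer or medium – CSMM-D glucose restrictive medium · Times – culture pre-incubation 4 h, then compound exposure 48 h, both 30 °C · Signal – OD615 absorbance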
For `CC1CC(C)CN(S(=O)(=O)c2cccc(C(=O)N3C(=O)c4cccc(N)c4C3=O)c2)C1` (stereo not given), the pEC50 was 5.33.

As to `CCOC(=O)/C(=C\c1cn(C)c2ccccc12)[N+](=O)[O-]`, the pEC50 was 5.51.

As for `O=C(Nc1cccnc1)c1c(O)c2cccc3c2n(c1=O)CC3`, the pEC50 is 5.35.

Turning to `N#CSCC(=O)N1c2ccccc2CCc2ccccc21`, the pEC50 was 5.06.

Consider `O=C(NC(=S)Nc1nc2c(s1)CSc1ccccc1-2)c1ccccc1`, for which the EC50 was > 10 µM (inactive).

Regarding `CCOc1ccccc1/C=c1\sc2ncnn2c1=O`, the pEC50 was 5.14.

For the molecule `O=c1[nH]c2ccccc2nc1Cc1ccccc1`, the EC50 was > 10 µM (inactive).

`CCOC(=O)C1CCN(C(c2cc3ccc(C)c(C)c3[nH]c2=O)c2nnnn2C2CCCCC2)CC1` (stereo not given): the EC50 was > 10 µM (inactive).

As to `O=C(/C=C/c1ccccc1)C1C(=O)c2ccccc2C1=O`, the EC50 was > 10 µM (inactive).

As to `Cc1c(NC(=O)C(=O)/C=C(/O)c2ccccc2)c(=O)n(-c2ccccc2)n1C`, the pEC50 was 5.31.

Regarding `CCOC(=O)C1C(c2cccs2)NC(=O)N(C)C1(O)C(F)(F)F` (stereo not given), the EC50 was > 10 µM (inactive).

In the case of `CC(C)OCCCNS(=O)(=O)c1ccc2ccccc2c1`, the EC50 was > 10 µM (inactive).

With `CN1OC(c2ccccc2)=C(CO)C1c1ccccc1` (stereo not given), the EC50 was > 10 µM (inactive).

With `Oc1ccc(Br)cc1C=Nc1ccc2[nH]ncc2c1`, the EC50 was > 10 µM (inactive).

For `COc1ccc(C(=O)On2c(-c3ccc(Br)cc3)nc3ccccc3c2=O)cc1`, the pEC50 was 5.52.

As for `CCn1cc(C(=O)O)c(=O)c2ccc(C)nc21`, the pEC50 was 5.44.

In the case of `Cc1cc(NS(=O)(=O)c2ccc(CC(C)C)cc2)no1`, the pEC50 was 5.20.

As for `CCCCCSc1nc2c(c(=O)[nH]c(=O)n2C)n1C`, the EC50 was > 10 µM (inactive).

`COc1ccc(CCN2C(=O)C(O)=C(C(=O)c3ccco3)C2c2cccs2)cc1OC` (stereo not given): the pEC50 was 5.05.

For `CCSc1ccccc1C(=O)n1nnc2ccccc21`, the pEC50 is 5.11.

As to `CC(=O)Oc1ccc(N(C(C)=O)S(=O)(=O)c2ccc(C)c([N+](=O)[O-])c2)cc1`, the EC50 was > 10 µM (inactive).

With `CC(C)c1ccc2occ(-c3nn[nH]n3)c(=O)c2c1`, the pEC50 is 5.19.

Consider `COC(=O)c1sc2ncn(-n3c(C)ccc3C)c(=O)c2c1C`, for which the EC50 is > 10 µM (inactive).

Regarding `CC(=O)C(C(C)=O)c1c(Cl)c(O)c(O)c2c(C(=O)c3ccccc3)coc12`, the EC50 is > 10 µM (inactive).

For the molecule `Cc1n[nH]c(=O)n1-c1cccc(C(F)(F)F)c1`, the EC50 was > 10 µM (inactive).

For `COc1cc(OC)cc(-c2nc3ccccc3c(=O)n2OC(=O)c2ccc(C)c(C)c2)c1`, the pEC50 is 5.06.

On to `CC1=C(C#N)C2C(/C1=N/O)C2(C)C` (stereo not given), for which the EC50 was > 10 µM (inactive).

As to `C=CCn1c(C)cc(C(=O)COc2ncnc3sccc23)c1C`, the pEC50 is 5.00.

For the molecule `CN=C(SCc1cc2c(cc1Cl)OCO2)c1c(O)n(C)c(=O)n(C)c1=O`, the pEC50 is 5.19.

`CCCCCCCC(=O)N/N=C(/C)c1c(O)cc(C)oc1=O`: the EC50 was > 10 µM (inactive).

For `COc1cccc(/C=C2\C(=O)N(c3cccc(C)c3)C(=O)c3ccccc32)c1`, the EC50 is > 10 µM (inactive).

On to `Cc1nn(C(C)(C)C)c(OC(=O)c2ccc(Br)o2)c1Sc1ccccc1`, for which the negative-log EC50 (pEC50) is 5.11.

Regarding `O=C1OC2(CCCCC2)OC(=O)C1=CNc1nc2ccccc2s1`, the EC50 was > 10 µM (inactive).

Take `CCCN1C(=O)/C(=C/c2ccncc2)SC1=S`: the pEC50 is 5.16.

Regarding `Cc1oc2c(c(=O)c1C)C(=O)CC(c1ccccc1)C2` (stereo not given), the negative logarithm of the EC50 (pEC50) was 5.11.

As for `CCOc1cc(/C=C\[N+](=O)[O-])ccc1OCC(=O)Nc1ccccc1C`, the EC50 was > 10 µM (inactive).

`CC(=C1C(=O)c2ccccc2C1=O)N1CCN(c2ccccn2)CC1`: the negative-log EC50 (pEC50) is 5.14.

For the molecule `CC1=CS(=O)(=O)CC1Sc1nc2ccccc2[nH]1` (stereo not given), the EC50 was > 10 µM (inactive).

As for `Cc1ccccc1OC(=O)n1c(=S)oc2cc(Cl)ccc21`, the pEC50 is 5.18.

For `CCCCCC(=O)N1CCN(CCN=CC2=C(O)CC(c3ccc(OC)c(OC)c3)CC2=O)CC1` (stereo not given), the EC50 is > 10 µM (inactive).

As for `O=C(/C=C(\O)c1ccc(Cl)cc1)C(=O)NNC(=O)C(O)(c1ccccc1)c1ccccc1`, the pEC50 is 5.56.

As to `O=C(Nc1scc(-c2cccs2)c1C(=O)O)c1cccs1`, the pEC50 was 5.17.

As to `Cc1ccc(N/C(C(Cl)=C(Cl)Cl)=C(/Cl)[N+](=O)[O-])c(C)c1`, the pEC50 is 5.06.

For `O=C1/C(=C/c2cccnc2)CCC/C1=C\c1cccnc1`, the pEC50 is 5.15.

For the molecule `Cc1ncc(C23CC4CC(CC(C4)C2)C3)[nH]1`, the EC50 was > 10 µM (inactive).

With `c1cncc(-c2nn[nH]n2)c1`, the EC50 is > 10 µM (inactive).

With `O=S1(=O)C=C(Sc2nnc(-c3ccccc3)o2)c2ccccc21`, the pEC50 was 5.03.

For the molecule `COc1ccc(/C=C(\C#N)C(=O)N2CCOCC2)cc1Br`, the pEC50 was 5.06.

`CC(C)CN=C(NS(=O)(=O)c1ccccc1)C(Cl)(Cl)Cl`: the pEC50 was 5.40.

In the case of `CCC(=NCCc1c(C)[nH]c2ccc(C)cc12)C1=C(O)CC(c2ccccc2)CC1=O` (stereo not given), the pEC50 is 5.29.

Regarding `COc1cc(Br)cc(-c2nc3c(c(=O)[nH]c(=O)n3Cc3ccccc3)n2C)c1O`, the EC50 was > 10 µM (inactive).

On to `CC(=C1C(=O)c2ccccc2C1=O)N1CCN(C/C=C/c2ccccc2)CC1`, for which the EC50 was > 10 µM (inactive).

For `O=Cc1cccn1-c1sc2c(c1C(=O)O)CCCC2`, the EC50 was > 10 µM (inactive).

Take `O=c1cc(-c2ccccc2Cl)oc2ccc([N+](=O)[O-])c(O)c12`: the pEC50 is 5.13.

Regarding `O=C(/C(=C/c1ccccc1)n1cncn1)c1ccc(Cl)cc1Cl`, the pEC50 is 5.97.

As to `c1ccc(-c2cc(N3CCOCC3)nc3ccccc23)cc1`, the EC50 is > 10 µM (inactive).

Regarding `CCCC(=O)Nc1ccc(C(=O)NNC(=S)NC(=O)c2cccs2)cc1`, the EC50 was > 10 µM (inactive).

Regarding `O=c1c2c3c(sc2ncn1/N=C/c1ccc([N+](=O)[O-])o1)CCCC3`, the EC50 was > 10 µM (inactive).

On to `CC(C)(C)C(=O)Cn1c(=N)n(Cc2ccccc2)c2ccccc21`, for which the pEC50 is 5.03.

For the molecule `CCOC(=O)CC1=NN(c2ccccc2)C(=O)/C1=C\c1ccc(OC)cc1OC`, the pEC50 is 5.07.

For the molecule `CC(=O)Nc1nc(C)c(Oc2ccccc2)c(=O)[nH]1`, the EC50 was > 10 µM (inactive).

Consider `CNC(=S)NC1CC2CCCC(C1)N2Cc1ccco1` (stereo not given), for which the EC50 was > 10 µM (inactive).

Regarding `O=C(Oc1cc(=O)n2ccccc2n1)c1ccccc1`, the pEC50 was 5.14.

Take `O=c1c2[nH]c3ccccc3c2ncn1Cc1ccco1`: the EC50 is > 10 µM (inactive).

Consider `CC1C/C(=C\c2cccnc2)C(=O)/C(=C/c2cccnc2)C1` (stereo not given), for which the pEC50 was 5.37.

For the molecule `CC(C)(C)C(=O)/C(=C/c1cccc([N+](=O)[O-])c1)n1cncn1`, the pEC50 is 5.43.

On to `O=C1C=CC2C(c3ccc4c(c3)OCO4)CC1N2Cc1ccccc1` (stereo not given), for which the pEC50 is 5.22.

On to `Cc1ccc(NC(=O)Nc2nc(-c3ccc(C)s3)cs2)cc1`, for which the EC50 is > 10 µM (inactive).

For `O=C(/C=C/c1ccccc1)Nc1ncn[nH]1`, the EC50 is > 10 µM (inactive).

In the case of `Cc1nc2ccccc2n1-c1ccccc1`, the EC50 was > 10 µM (inactive).

In general, pEC50 refers to the EC50 on a negative log10 scale, so that one unit is a factor of ten. The EC50 is the concentration needed to bring the measured effect to its halfway point.
